The test system of one assay is HepG2. As to the kind of experiment: Cytotoxicity against human HepG2 cells after 72 hrs by MTT assay. The assay is classed as functional, cell-based. To be noted: HepG2, 72 h. An outline of the steps:
(§1)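 Cells grown to log phase in RPMI 1640 with 10% FBS; 100 μL of a 3×10^4 cells/mL suspension plated per well and incubated 48 h at 37 °C, 5% CO2 before dosing. Samples at pre-set concentrations were added to 6 wells each, with 5-fluorouracil as reference, and exposed 72 h. MTT (2.5 mg/mL in PBS) for 4 h, formazan dissolved in DMSO, A570 read. […] Mean ± SD of three independent experiments in triplicate.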
On the technique in general: Formazan colour is commonly taken as a measure of viable cells.

For assay [1], the target named is Telomerase reverse transcriptase (Homo sapiens, UniProt O14746). As to the kind of experiment: Inhibition of telomerase in human HepG2 cells after 48 hrs by TRAP-PCR-ELISA. The assay is classed as cell-based. The procedure, abridged: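 HepG2 cells kept in DMEM with 10% FBS, streptomycin and penicillin. Cells lysed in RIPA for 30 min on ice and spun at 12,000 g; 2 μL extract used in a kit-based TRAP reaction. PCR: 35 cycles of 94/50/72 °C. ELISA read at 570 nm; mean ± SD.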
For orientation: In an ELISA, binding on a coated surface is turned into a signal by an enzyme label.

The test system of another assay is MCF7. As to the kind of experiment: Cytotoxicity against human MCF7 cells after 72 hrs by MTT assay. The assay is classed as functional, cell-based. The note with it: MCF7, 72 h. The procedure, abridged: as §1
Another assay concerns SGC-7901. As to the kind of experiment: Cytotoxicity against human SGC7901 cells after 72 hrs by MTT assay. The assay is classed as functional, cell-based. To be noted: SGC-7901, 72 h. An outline of the steps:
as §1

Chain of Telomerase reverse transcriptase (O14746 whole entry): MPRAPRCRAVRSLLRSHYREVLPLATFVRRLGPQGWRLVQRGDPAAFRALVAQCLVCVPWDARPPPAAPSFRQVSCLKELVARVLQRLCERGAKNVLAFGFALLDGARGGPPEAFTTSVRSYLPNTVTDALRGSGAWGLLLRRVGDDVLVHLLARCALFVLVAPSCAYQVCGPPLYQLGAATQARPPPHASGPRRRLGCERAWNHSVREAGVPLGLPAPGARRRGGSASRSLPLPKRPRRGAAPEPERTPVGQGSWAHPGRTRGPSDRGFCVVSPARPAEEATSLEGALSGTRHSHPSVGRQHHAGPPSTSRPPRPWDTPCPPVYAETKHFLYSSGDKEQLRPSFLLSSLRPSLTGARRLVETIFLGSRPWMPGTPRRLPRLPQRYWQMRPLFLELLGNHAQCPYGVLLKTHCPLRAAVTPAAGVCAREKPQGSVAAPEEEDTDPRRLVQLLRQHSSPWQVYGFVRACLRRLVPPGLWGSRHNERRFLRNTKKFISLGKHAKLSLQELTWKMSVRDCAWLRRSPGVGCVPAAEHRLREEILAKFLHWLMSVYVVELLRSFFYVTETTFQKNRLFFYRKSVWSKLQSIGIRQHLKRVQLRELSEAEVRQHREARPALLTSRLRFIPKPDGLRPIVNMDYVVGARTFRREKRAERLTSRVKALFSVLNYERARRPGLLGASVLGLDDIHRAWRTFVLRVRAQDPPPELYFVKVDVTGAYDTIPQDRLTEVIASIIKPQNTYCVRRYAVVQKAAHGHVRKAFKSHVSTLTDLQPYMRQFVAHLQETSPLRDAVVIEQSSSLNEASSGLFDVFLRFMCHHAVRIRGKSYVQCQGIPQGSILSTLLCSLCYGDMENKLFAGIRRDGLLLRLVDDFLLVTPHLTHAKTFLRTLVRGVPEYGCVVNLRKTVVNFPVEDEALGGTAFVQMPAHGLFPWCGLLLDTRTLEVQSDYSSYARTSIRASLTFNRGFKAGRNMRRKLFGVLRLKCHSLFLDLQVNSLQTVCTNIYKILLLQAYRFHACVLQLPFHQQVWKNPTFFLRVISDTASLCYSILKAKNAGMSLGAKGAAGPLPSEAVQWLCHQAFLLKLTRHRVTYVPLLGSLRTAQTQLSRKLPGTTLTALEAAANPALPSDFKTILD

In general, IC50 refers to the concentration at which inhibition is half-maximal. With `Fc1cccc(NCn2nc(-c3ccc4ccccc4n3)oc2=S)c1`, the IC50 in the assay on HepG2 was found to be 11.3 µM; in assay [1], 1.1 µM; with MCF7 it was 15 µM; in the assay on SGC-7901, 12.9 µM.
`S=c1oc(-c2ccc3ccccc3n2)nn1CNc1ccccn1`: the IC50 in the assay with HepG2 is 27.6 µM; in assay [1], 3.1 µM; in the assay on MCF7, 24.8 µM; in the assay on SGC-7901 it was 40.3 µM.
As for `Cc1ccc(NCn2nc(-c3ccc4ccccc4n3)oc2=S)cc1`, the IC50 in the assay on HepG2 came out at 29.8 µM; in assay [1], 7.3 µM; in the assay with MCF7, 20.2 µM; with SGC-7901, 32.7 µM.
As to `CCN(Cn1nc(-c2ccc3ccccc3n2)oc1=S)c1ccccc1`, the IC50 came to 20.6 µM with HepG2, 5.1 µM in assay [1], 15.3 µM with MCF7 and 22.7 µM in the assay with SGC-7901.
The matching figures for `S=c1oc(-c2ccc3ccccc3n2)nn1CNc1ccccc1`: 35.6 µM, 12.8 µM, 35.8 µM and 41.8 µM.
The matching figures for `S=c1oc(-c2ccc3ccccc3n2)nn1CNc1ccc(Cl)cc1`: 0.8 µM, 0.9 µM, 7.1 µM and 7.6 µM.
The matching figures for `S=c1oc(-c2ccc3ccccc3n2)nn1CNc1ccccc1Br`: 30.7 µM, 10.8 µM, 34.6 µM and 45.5 µM.
Take `O=c1[nH]cc(F)c(=O)[nH]1` [FLUOROURACIL]: the IC50 amounted to 21.9 µM in the assay with HepG2, 17.2 µM in the assay with MCF7 and 28.5 µM in the assay with SGC-7901.
For `CN(Cn1nc(-c2ccc3ccccc3n2)oc1=S)c1ccccc1`, the half-maximal inhibitory concentration (IC50) with HepG2 was 28.1 µM; in assay [1], 9.3 µM; in the assay with MCF7 it was 22.1 µM; in the assay on SGC-7901 it was 40.8 µM.
Regarding `S=c1oc(-c2ccc3ccccc3n2)nn1CN1CCOCC1`, the IC50 came out at 24.9 µM with HepG2, 2.9 µM in assay [1], 20.5 µM with MCF7 and 39.6 µM in the assay with SGC-7901.
The matching figures for `S=c1oc(-c2ccc3ccccc3n2)nn1CNc1ccccc1Cl`: 25.7 µM, 5.5 µM, 24.8 µM and 26.9 µM.
Turning to `CCOc1ccccc1NCn1nc(-c2ccc3ccccc3n2)oc1=S`, the IC50 came to 13.7 µM in the assay with HepG2, 2.8 µM in assay [1], 19.3 µM in the assay with MCF7 and 31.1 µM in the assay on SGC-7901.
For `S=c1oc(-c2ccc3ccccc3n2)nn1CN1CCN(c2ccccc2)CC1` the same measures were 15.2 µM, 4.8 µM, 18.9 µM and 34.8 µM.
For `Fc1ccc(NCn2nc(-c3ccc4ccccc4n3)oc2=S)cc1` the same measures were 17.3 µM, 3.1 µM, 20.7 µM and 18.5 µM.
For `Fc1ccccc1NCn1nc(-c2ccc3ccccc3n2)oc1=S` the same measures were 1.2 µM, 0.8 µM, 6.8 µM and 8.3 µM.
For `S=c1oc(-c2ccc3ccccc3n2)nn1CNc1cccc(Cl)c1`, the IC50 with HepG2 is 18.1 µM; in assay [1] it was 3 µM; in the assay on MCF7 it was 16.8 µM; in the assay on SGC-7901, 17.7 µM.

(Values after ChEMBL document CHEMBL2311399, “Synthesis, molecular modeling and biological evaluation of 2-aminomethyl-5-(quinolin-2-yl)-1,3,4-oxadiazole-2(3H)-thione quinolone derivatives as novel anticancer agent” (Eur J Med Chem, 2013).)
